Active and inactive are the calls of the source. No cut-off for these calls is given here.
Legend:
[1] = test system: Mus musculus; assay: Central nervous depressant activity in ip dosed mouse assessed as induction of ataxia; type: functional; conditions: Central nervous system
Procedure, shortened: (§1)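 Behavioral scoring in mice used a modified Irwin observational method. Compounds were given ip at ten animals per dose. Ataxia and loss of righting reflex were recorded, and ED50 values are in mg/kg ip.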

[2] = test system: Mus musculus; assay: Central nervous depressant activity in ip dosed mouse assessed as loss of righting reflex; type: functional; conditions: Central nervous system; procedure, shortened: as §1
[3] = test system: Mus musculus; assay: Reinduction of anesthesia-induced loss of righting in dosed mouse administered compound following recovery from hexobarbital anesthesia; type: functional
Procedure, shortened: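 Mice were anesthetized with hexobarbital (70 mg/kg iv). Compound was given ip immediately on recovery, and reinduction of loss of righting was timed from that point. The method was modified from earlier work, and RD50 is expressed in mg/kg ip.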

[4] = species on record: Mus musculus; assay: Anticonvulsant activity in mouse assessed as protection against maximal electroshock-induced seizures; type: functional
Procedure, shortened: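 Maximal electroshock seizure test in mice, run by an earlier published method. Compounds were given ip at ten animals per dose, and ED50 is expressed in mg/kg ip.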

[5] = species on record: Mus musculus; assay: Anticonvulsant activity in mouse assessed as protection against N-sulfamoylhexahydroazepine-induced convulsions; type: functional
Procedure, shortened: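 N-sulfamoylhexahydroazepine convulsion test in mice, run by an earlier published method. Compounds were given ip at ten animals per dose, and ED50 is expressed in mg/kg ip.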

[6] = Acute toxicity in ip dosed Royal Hart Wistar rat; type: organism-based; conditions: in vivo
Procedure, shortened: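 Paired male Royal Hart Wistar rats (136–160 g) were housed in wire cages and dosed ip. LD50 was read 2 hr after administration, using four rats per substance, and estimated by probit analysis.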

[7] = test system: Mus musculus; assay: Anticonvulsant activity in mouse assessed as protection against N-sulfamoylhexahydroazepine-induced convulsions at 200 mg/kg, ip; type: functional, organism-based; parameters: dose 200 mg/kg
[8] = test system: Mus musculus; assay: Anticonvulsant activity in mouse assessed as protection against maximal electroshock-induced seizures at 100 mg/kg, ip; type: functional, organism-based; parameters: dose 100 mg/kg
[9] = test system: Mus musculus; assay: Anticonvulsant activity in mouse assessed as protection against maximal electroshock-induced seizures at 200 mg/kg, ip; type: functional, organism-based; parameters: dose 200 mg/kg
[10] = test system: Mus musculus; assay: Anticonvulsant activity in mouse assessed as protection against N-sulfamoylhexahydroazepine-induced convulsions at 400 mg/kg, ip; type: functional, organism-based; parameters: dose 400 mg/kg

Cc1ccc(C23CCC(=O)N2CCCO3)c(C)c1 (stereo not drawn)
ED50 [1]: < 50 mg/kg | ED50 [2]: 150 mg/kg | RD50 [3]: <150 mg/kg | ED50 [4]: > 150 mg/kg | ED50 [5]: < 150 mg/kg | LD50 [6]: 600 mg/kg

CCC1(c2ccccc2)C(=O)N=C([O-])NC1=O.[Na+] (stereo not drawn) [PHENOBARBITAL SODIUM]
ED50 [1]: 62.5 mg/kg | ED50 [2]: 83 mg/kg | RD50 [3]: 65.6 mg/kg | ED50 [4]: 15.4 mg/kg | ED50 [5]: 8 mg/kg | LD50 [6]: 225 mg/kg

O=C(CCC(=O)c1cccs1)NCCCO
ED50 [1]: 300 mg/kg | ED50 [2]: 300 mg/kg | RD50 [3]: >300 mg/kg | ED50 [4]: > 300 mg/kg | ED50 [5]: > 300 mg/kg | LD50 [6]: 475 mg/kg

COc1ccc(C(=O)CCC(=O)NCCCO)cc1
ED50 [1]: 150 mg/kg | ED50 [2]: 800 mg/kg | RD50 [3]: <600 mg/kg | ED50 [4]: > 600 mg/kg | ED50 [5]: > 600 mg/kg | LD50 [6]: 800 mg/kg

O=C1CCC2(c3cccs3)OCCCN12 (stereo not drawn)
ED50 [1]: > 75 mg/kg | ED50 [2]: > 75 mg/kg | RD50 [3]: 46.5 mg/kg | ED50 [4]: 112 mg/kg | ED50 [5]: > 75 mg/kg | LD50 [6]: 467 mg/kg

O=C1CCCC2(c3ccccc3)OCCCN12 (stereo not drawn)
ED50 [1]: < 50 mg/kg | ED50 [2]: 150 mg/kg | RD50 [3]: 75 mg/kg | ED50 [4]: < 150 mg/kg | ED50 [5]: 122 mg/kg | LD50 [6]: 500 mg/kg

O=C(CCC(=O)c1ccc(F)cc1)NCCCO
ED50 [1]: 300 mg/kg | ED50 [2]: 500 mg/kg | RD50 [3]: >400 mg/kg | ED50 [4]: > 400 mg/kg | ED50 [5]: > 400 mg/kg | LD50 [6]: > 800 mg/kg

Cc1ccc(C(=O)CCC(=O)NCCCO)c(C)c1
ED50 [1]: 150 mg/kg | ED50 [2]: 150 mg/kg | RD50 [3]: <150 mg/kg | ED50 [4]: > 150 mg/kg | ED50 [5]: > 150 mg/kg | LD50 [6]: 633 mg/kg

O=C(CCC(=O)c1ccc(Cl)cc1)NCCCO
ED50 [1]: 300 mg/kg | ED50 [2]: 325 mg/kg | RD50 [3]: <300 mg/kg | ED50 [4]: > 300 mg/kg | ED50 [5]: > 300 mg/kg | LD50 [6]: 633 mg/kg

Cc1ccc(C23CCC(=O)N2CCCO3)cc1 (stereo not drawn)
Activity [7]: inactive | ED50 [1]: < 50 mg/kg | ED50 [2]: 160 mg/kg | RD50 [3]: >100 mg/kg | LD50 [6]: 675 mg/kg | Activity [8]: inactive

O=C1CCC2(c3ccccc3)OCCN12 (stereo not drawn)
Activity [7]: inactive | ED50 [1]: < 50 mg/kg | ED50 [2]: 150 mg/kg | RD50 [3]: 37.5 mg/kg | Activity [9]: inactive | LD50 [6]: 300 mg/kg

O=C1CCC2(c3ccc(Cl)c(Cl)c3)OCCCN12 (stereo not drawn)
ED50 [1]: < 150 mg/kg | ED50 [2]: < 150 mg/kg | RD50 [3]: >150 mg/kg | ED50 [4]: 112 mg/kg | ED50 [5]: < 75 mg/kg | LD50 [6]: 550 mg/kg

O=C1CCC2(c3ccc(Cl)cc3)OCCCN12 (stereo not drawn)
ED50 [1]: 75 mg/kg | ED50 [2]: 81.2 mg/kg | RD50 [3]: >100 mg/kg | ED50 [4]: 58 mg/kg | ED50 [5]: 91.7 mg/kg | LD50 [6]: 675 mg/kg

COc1ccc(C23CCC(=O)N2CCCO3)cc1 (stereo not drawn)
ED50 [1]: < 150 mg/kg | ED50 [2]: < 150 mg/kg | RD50 [3]: <150 mg/kg | ED50 [4]: 93.8 mg/kg | ED50 [5]: 138 mg/kg

O=C(CCC(=O)c1ccc(Cl)c(Cl)c1)NCCCO
ED50 [1]: 300 mg/kg | ED50 [2]: 500 mg/kg | RD50 [3]: >300 mg/kg | ED50 [4]: 450 mg/kg | ED50 [5]: > 600 mg/kg | LD50 [6]: 500 mg/kg

Cc1ccc(C(=O)CCC(=O)NCCCO)cc1
ED50 [1]: 300 mg/kg | ED50 [2]: 700 mg/kg | RD50 [3]: <300 mg/kg | ED50 [4]: > 300 mg/kg | ED50 [5]: > 300 mg/kg | LD50 [6]: 750 mg/kg

O=C1CCCC2(c3ccccc3)OCCN12 (stereo not drawn)
ED50 [1]: < 150 mg/kg | ED50 [2]: > 150 mg/kg | RD50 [3]: 69 mg/kg | ED50 [4]: 158 mg/kg | ED50 [5]: 150 mg/kg

O=C1CCC2(c3ccccc3)OCCCN12 (stereo not drawn)
ED50 [1]: 37.5 mg/kg | ED50 [2]: 150 mg/kg | RD50 [3]: 34 mg/kg | ED50 [4]: 92 mg/kg | ED50 [5]: 169 mg/kg | LD50 [6]: 500 mg/kg

CCC1(c2ccccc2)CCC(=O)NC1=O (stereo not drawn) [GLUTETHIMIDE]
ED50 [1]: 100 mg/kg | ED50 [2]: 229 mg/kg | RD50 [3]: 112.5 mg/kg | ED50 [4]: 24.7 mg/kg | Activity [10]: inactive | LD50 [6]: 350 mg/kg

O=C1CCC2(c3ccc(F)cc3)OCCCN12 (stereo not drawn)
ED50 [1]: 75 mg/kg | ED50 [2]: 100 mg/kg | RD50 [3]: 66 mg/kg | ED50 [4]: 68.7 mg/kg | ED50 [5]: 50 mg/kg | LD50 [6]: 600 mg/kg
